Assay results taken from ChEMBL document CHEMBL2146383, “Identification of an Orally Bioavailable, Potent, and Selective Inhibitor of GlyT1” (ACS Med Chem Lett, 2010).
pIC50: −log10 of the molar value. Calls of active or inactive are those of the source.

Key:
[1] = tested on: Plasma; experiment: Receptor occupancy at Glyt1 in rat plasma at 10 mg/kg, po; type: functional
[2] = species: Mus musculus; experiment: Binding affinity to mouse P-gp
[3] = tested on: Rhesus monkey; experiment: Receptor plasma occupancy at Glyt1 in rhesus monkey pons assessed as inhibition of [18F]MK-6577 uptake administered as iv bolus plus infusion by PET imaging; type: functional, Macaca mulatta
Summary of the method: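 Rhesus monkeys (~10 kg) sedated with ketamine 10 mg/kg im, induced with propofol 5 mg/kg iv, and maintained on propofol 0.4 mg/kg/min. Compound given iv as bolus plus infusion in EtOH:H2O:PEG400 (10:40:50); ~5 mCi [18F]MK-6577 injected 1 h into the infusion. Dynamic PET scans compared baseline and blockade uptake to derive an occupancy versus plasma concentration curve and plasma Occ50.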

[4] = Half life in rat at 1 mg/kg, po and 1 mg/kg, iv; type: ADME, organism-based; settings: in vivo
Summary of the method: (§1)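 Rat PK: 1.0 mg/kg iv and po, oral arm as 0.5% methocel suspension; plasma Cl, Vd(ss), T1/2, F, Cmax (μM) and Tmax determined.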

[5] = Oral bioavailability in dog at 1 mg/kg; type: ADME, organism-based, Canis lupus familiaris; settings: in vivo
Summary of the method: (§2)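 Dog PK: single 1.0 mg/kg dose given iv and po; oral dosing in 0.5% methocel suspension. Clearance, Vd(ss), half-life, oral bioavailability (F), Cmax (μM) and Tmax derived from the plasma profiles.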

[6] = tested on: Rattus norvegicus; experiment: Covalent binding in rat at 20 mg/kg, po after 6 hrs; type: ADME, organism-based; design: dose 20 mg/kg, route oral; settings: in vivo
Summary of the method: (§3)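 Rats dosed orally at 20 mg/kg; liver and plasma proteins sampled 6 h postdose; covalently bound drug-derived material expressed as pmol equiv/mg protein.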

[7] = Tmax in dog at 1 mg/kg, po and 1 mg/kg, iv; type: ADME, organism-based, Canis lupus familiaris; settings: in vivo; summary of the method: as §2
[8] = Metabolic stability in human liver microsomes assessed as compound turnover at 1 uM after 15 mins; type: ADME, Microsome; settings: read-out: Drug metabolism
Summary of the method: (§4)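 Test compound at 1 μM incubated with human or rat liver microsomes (0.5 mg/mL protein) at 37 °C for 15 min; turnover measured.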

[9] = species: Homo sapiens; experiment: Binding affinity to human P-gp
[10] = tested on: Rattus norvegicus; experiment: Inhibition of GlyTl in rat frontal cortex assessed as increase in extracellular glycine level at 20 mg/kg, po up to 4 hrs relative to baseline; type: functional; design: scale not given: the % may be the effect or the level left
Summary of the method: (§5)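 Microdialysis probe placed in rat frontal cortex; extracellular glycine sampled up to 4 h after oral dosing at 3 or 20 mg/kg; peak glycine efflux given as % of basal level, mean ± SEM.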

[11] = Clearance in rat at 1 mg/kg, po and 1 mg/kg, iv; type: ADME, organism-based; settings: in vivo; summary of the method: as §1
[12] = target: T1, Sodium- and chloride-dependent glycine transporter 1 (Homo sapiens, UniProt P48067); experiment: Inhibition of human GlyT1a after 15 mins
T1 sequence (P48067 whole entry): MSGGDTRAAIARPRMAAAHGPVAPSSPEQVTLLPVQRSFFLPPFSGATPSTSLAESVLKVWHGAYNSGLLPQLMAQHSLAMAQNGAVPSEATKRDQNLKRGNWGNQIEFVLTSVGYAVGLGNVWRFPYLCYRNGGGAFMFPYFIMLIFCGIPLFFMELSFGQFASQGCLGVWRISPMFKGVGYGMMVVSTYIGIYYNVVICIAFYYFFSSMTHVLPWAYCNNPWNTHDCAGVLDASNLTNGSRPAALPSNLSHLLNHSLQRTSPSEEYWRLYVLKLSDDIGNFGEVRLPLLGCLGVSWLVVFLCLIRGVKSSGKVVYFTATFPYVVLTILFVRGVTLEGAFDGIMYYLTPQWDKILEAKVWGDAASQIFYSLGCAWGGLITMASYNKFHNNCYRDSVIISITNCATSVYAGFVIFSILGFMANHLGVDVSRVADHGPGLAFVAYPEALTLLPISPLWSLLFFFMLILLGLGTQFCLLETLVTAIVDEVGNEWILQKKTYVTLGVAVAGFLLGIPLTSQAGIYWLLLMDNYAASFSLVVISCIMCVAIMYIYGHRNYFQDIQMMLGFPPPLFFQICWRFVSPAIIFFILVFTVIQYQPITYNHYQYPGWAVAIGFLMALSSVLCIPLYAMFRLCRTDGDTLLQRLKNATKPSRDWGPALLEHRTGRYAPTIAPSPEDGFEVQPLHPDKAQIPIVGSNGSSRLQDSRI
Summary of the method: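 Human GlyT1, hGlyT1a isoform; IC50 taken as the average of at least two measurements.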

[13] = Half life in dog at 1 mg/kg, po and 1 mg/kg, iv; type: ADME, organism-based, Canis lupus familiaris; settings: in vivo; summary of the method: as §2
[14] = Clearance in rhesus monkey at 1 mg/kg, po and 1 mg/kg, iv; type: ADME, organism-based, Macaca mulatta; settings: in vivo
Summary of the method: (§6)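 Rhesus monkey pharmacokinetics after 1.0 mg/kg by both iv and oral routes; reported parameters are Cl, Vd(ss), T1/2, F, Cmax (μM) and Tmax.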

[15] = Volume of distribution at steady state in rhesus monkey at 1 mg/kg, po and 1 mg/kg, iv; type: ADME, organism-based, Macaca mulatta; settings: in vivo, read-out: Vdss; summary of the method: as §6
[16] = Volume of distribution at steady state in rat at 1 mg/kg, po and 1 mg/kg, iv; type: ADME, organism-based; settings: in vivo, read-out: Vdss; summary of the method: as §1
[17] = tested on: Rattus norvegicus; experiment: Inhibition of GlyTl in rat frontal cortex assessed as increase extracellular glycine level after 3 mg/kg, po up to 4 hrs relative to baseline; type: functional; design: scale not given: the % may be the effect or the level left; summary of the method: as §5
[18] = Oral bioavailability in rat at 1 mg/kg; type: ADME, organism-based; settings: in vivo; summary of the method: as §1
[19] = Tmax in rhesus monkey at 1 mg/kg, po and 1 mg/kg, iv; type: ADME, organism-based, Macaca mulatta; settings: in vivo; summary of the method: as §6
[20] = Cmax in dog at 1 mg/kg, po and 1 mg/kg, iv; type: ADME, organism-based, Canis lupus familiaris; settings: in vivo; summary of the method: as §2
[21] = Half life in rhesus monkey at 1 mg/kg, po and 1 mg/kg, iv; type: ADME, organism-based, Macaca mulatta; settings: in vivo; summary of the method: as §6
[22] = Oral bioavailability in rhesus monkey at 1 mg/kg; type: ADME, organism-based, Macaca mulatta; settings: in vivo; summary of the method: as §6
[23] = Ratio of drug level in brain to plasma in rat at 10 mg/kg, po; type: ADME, organism-based; design: dose 10 mg/kg, route oral; settings: read-out: BPR
[24] = Cmax in rhesus monkey at 1 mg/kg, po and 1 mg/kg, iv; type: ADME, organism-based, Macaca mulatta; settings: in vivo; summary of the method: as §6
[25] = Volume of distribution at steady state in dog at 1 mg/kg, po and 1 mg/kg, iv; type: ADME, organism-based, Canis lupus familiaris; settings: in vivo, read-out: Vdss; summary of the method: as §2
[26] = Clearance in dog at 1 mg/kg, po and 1 mg/kg, iv; type: ADME, organism-based, Canis lupus familiaris; settings: in vivo; summary of the method: as §2
[27] = tested on: Rattus norvegicus; experiment: Inhibition of PCP-induced cognitive deficit in extra dimensional shift in intra/extra dimensional rat model of executive function at 3 mg/kg, po; type: functional, organism-based; design: dose 3 mg/kg
Summary of the method: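 Rats given subchronic PCP to impair attentional set shifting, then dosed 3 mg/kg po; all ID/ED discriminations run, with trials to criterion scored for the extra-dimensional shift; significance at p < 0.05 versus PCP and vehicle groups.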

[28] = Tmax in rat at 1 mg/kg, po and 1 mg/kg, iv; type: ADME, organism-based; settings: in vivo; summary of the method: as §1
[29] = Cmax in rat at 1 mg/kg, po and 1 mg/kg, iv; type: ADME, organism-based; settings: in vivo; summary of the method: as §1
[30] = Metabolic stability in rat liver microsomes assessed as compound turnover at 1 uM after 15 mins; type: ADME, Microsome; settings: read-out: Drug metabolism; summary of the method: as §4
[31] = target: Cytochrome P450 2C9 (Homo sapiens, UniProt P11712); experiment: Inhibition of CYP2C9; type: ADME
Cytochrome P450 2C9, sequence (P11712 whole entry): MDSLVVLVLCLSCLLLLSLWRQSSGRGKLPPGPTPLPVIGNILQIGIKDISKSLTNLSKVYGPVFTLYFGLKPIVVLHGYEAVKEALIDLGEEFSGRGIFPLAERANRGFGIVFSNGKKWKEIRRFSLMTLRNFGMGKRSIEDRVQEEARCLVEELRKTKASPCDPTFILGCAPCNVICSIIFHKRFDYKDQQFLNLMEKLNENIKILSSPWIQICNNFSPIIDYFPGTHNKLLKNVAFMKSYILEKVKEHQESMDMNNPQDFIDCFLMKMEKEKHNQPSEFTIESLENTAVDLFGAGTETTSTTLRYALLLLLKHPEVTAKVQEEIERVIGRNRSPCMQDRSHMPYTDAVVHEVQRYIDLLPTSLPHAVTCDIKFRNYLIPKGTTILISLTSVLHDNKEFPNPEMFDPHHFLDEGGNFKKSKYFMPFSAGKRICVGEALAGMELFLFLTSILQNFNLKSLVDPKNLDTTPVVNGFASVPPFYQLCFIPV

[32] = tested on: Plasma; experiment: Covalent binding affinity in rat plasma at 20 mg/kg, po after 6 hrs; type: ADME, organism-based; design: dose 20 mg/kg, route oral; settings: in vivo; summary of the method: as §3
[33] = tested on: Liver; experiment: Covalent binding affinity at liver protein in rat at 20 mg/kg, po after 6 hrs; type: ADME, organism-based; design: dose 20 mg/kg, route oral; settings: in vivo; summary of the method: as §3
[34] = tested on: Brain; experiment: Receptor occupancy at Glyt1 in rat brain at 10 mg/kg, po; type: functional
[35] = target: Cytochrome P450 3A4 (Homo sapiens, UniProt P08684); experiment: Inhibition of CYP3A4; type: ADME
Cytochrome P450 3A4, sequence (P08684 whole entry): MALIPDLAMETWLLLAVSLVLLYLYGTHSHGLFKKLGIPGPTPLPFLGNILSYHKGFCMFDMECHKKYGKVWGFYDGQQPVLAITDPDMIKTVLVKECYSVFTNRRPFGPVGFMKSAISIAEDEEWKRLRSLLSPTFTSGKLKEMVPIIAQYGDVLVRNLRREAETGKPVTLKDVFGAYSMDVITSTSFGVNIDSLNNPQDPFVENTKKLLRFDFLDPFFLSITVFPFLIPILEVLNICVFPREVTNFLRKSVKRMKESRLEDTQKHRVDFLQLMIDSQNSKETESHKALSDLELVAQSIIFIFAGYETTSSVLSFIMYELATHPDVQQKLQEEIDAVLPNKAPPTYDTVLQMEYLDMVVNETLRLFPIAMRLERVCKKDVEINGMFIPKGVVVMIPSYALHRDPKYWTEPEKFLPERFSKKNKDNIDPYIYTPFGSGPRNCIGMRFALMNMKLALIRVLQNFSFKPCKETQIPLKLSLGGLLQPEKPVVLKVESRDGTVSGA

[36] = target: Cytochrome P450 2D6 (Homo sapiens, UniProt P10635); experiment: Inhibition of CYP2D6; type: ADME
Cytochrome P450 2D6, sequence (P10635 whole entry): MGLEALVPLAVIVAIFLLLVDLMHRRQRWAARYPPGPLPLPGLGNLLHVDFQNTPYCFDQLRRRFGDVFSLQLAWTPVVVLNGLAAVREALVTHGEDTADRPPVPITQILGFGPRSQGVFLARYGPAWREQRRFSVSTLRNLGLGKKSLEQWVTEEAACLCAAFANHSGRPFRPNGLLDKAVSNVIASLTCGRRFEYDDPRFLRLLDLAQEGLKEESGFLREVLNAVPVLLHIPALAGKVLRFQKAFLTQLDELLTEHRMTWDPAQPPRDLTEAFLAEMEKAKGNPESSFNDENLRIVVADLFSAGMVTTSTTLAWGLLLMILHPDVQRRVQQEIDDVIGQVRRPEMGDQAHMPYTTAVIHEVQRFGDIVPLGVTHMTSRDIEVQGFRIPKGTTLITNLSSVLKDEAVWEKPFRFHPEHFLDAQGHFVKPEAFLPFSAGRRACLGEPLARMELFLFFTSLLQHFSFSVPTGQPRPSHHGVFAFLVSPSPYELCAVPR

## O=C(NC[C@]1(CC2CC2)CC[C@H](S(=O)(=O)CC2CC2)CC1)c1ccc(Cl)cc1Cl
[1]
  Occ50: 0.35 µM
[2]
  Activity: inactive
[3]
  Occ50: 120 nM
[4]
  half-life: 2.4 h
[5]
  bioavailability: 48%
[6]
  PB: < 25 pmolequiv/mg
[7]
  Tmax: 1 h
[8]
  metabolised at 0.25 h, 1 µM: 35%
[9]
  Activity: inactive
[10]
  Activity: 184%
[11]
  clearance: 36 mL/min/kg
[12]
  pIC50: 7.54
[13]
  half-life: 10 h
[14]
  clearance: 24 mL/min/kg
[15]
  Vd: 2.3 L/kg
[16]
  Vd: 4.1 L/kg
[17]
  Activity: 151%
[18]
  bioavailability: 65%
[19]
  Tmax: 2.7 h
[20]
  Cmax: 1390 nM
[21]
  half-life: 1.5 h
[22]
  bioavailability: 2%
[23]
  Kp: 2.3
[24]
  Cmax: 40 nM
[25]
  Vd: 3.1 L/kg
[26]
  clearance: 4.9 mL/min/kg
[27]
  inhibition: Active
[28]
  Tmax: 0.8 h
[29]
  Cmax: 140 nM
[30]
  metabolised at 0.25 h, 1 µM: 40%

## Cc1cc(S(=O)(=O)[C@H]2CC[C@](CNC(=O)c3ccc(Cl)cc3Cl)(CC3CC3)CC2)no1
[8]
  metabolised at 0.25 h, 1 µM: 40%
[12]
  pIC50: 8.14
[30]
  metabolised at 0.25 h, 1 µM: 41%

## CS(=O)(=O)[C@H]1CC[C@](CNC(=O)c2ccc(Cl)cc2Cl)(CC2CC2)CC1
[12]
  pIC50: 5.48

## CCS(=O)(=O)[C@H]1CC[C@@](CNC(=O)c2ccc(Cl)cc2Cl)(CC2CC2)CC1
[12]
  pIC50: 5.88

## CCS(=O)(=O)[C@H]1CC[C@](CNC(=O)c2ccc(Cl)cc2Cl)(CC2CC2)CC1
[12]
  pIC50: 6.88

## O=C(NC[C@]1(CC2CC2)CC[C@@H](S(=O)(=O)c2cnn[nH]2)CC1)c1ccc(Cl)cc1Cl
[12]
  pIC50: 5.52
[31]
  pIC50: 8.00

## O=C(NC[C@]1(CC2CC2)CC[C@H](S(=O)(=O)c2c[nH]nn2)CC1)c1ccc(Cl)cc1Cl
[12]
  pIC50: 5.52
[31]
  inhibition (INH): Active

## O=C(NC[C@]1(CC2CC2)CC[C@H](S(=O)(=O)CC2CCC2)CC1)c1ccc(Cl)cc1Cl
[12]
  pIC50: 6.20

## CCCS(=O)(=O)[C@H]1CC[C@](CNC(=O)c2ccc(Cl)cc2Cl)(CC2CC2)CC1
[8]
  metabolised at 0.25 h, 1 µM: 55%
[12]
  pIC50: 7.43
[30]
  metabolised at 0.25 h, 1 µM: 53%

## Cc1nnc(S(=O)(=O)[C@H]2CC[C@@](CNC(=O)c3ccc(Cl)cc3Cl)(CC3CC3)CC2)s1
[12]
  pIC50: 5.48

## Cn1cc(S(=O)(=O)[C@H]2CC[C@@](CNC(=O)c3ccc(Cl)cc3Cl)(CC3CC3)CC2)nn1
[23]
  Kp: 0.1

## CCCS(=O)(=O)[C@H]1CC[C@@](CNC(=O)c2ccc(Cl)cc2Cl)(CC2CC2)CC1
[12]
  pIC50: 5.79

## CCS(=O)(=O)N1CCC(CNC(=O)c2ccc(Cl)cc2Cl)(CC2CC2)CC1
[32]
  Activity: 214 pmolequiv/mg
[12]
  pIC50: 7.59
[33]
  PB: 153 pmolequiv/mg

## Cn1cc(S(=O)(=O)[C@H]2CC[C@](CNC(=O)c3ccc(Cl)cc3Cl)(CC3CC3)CC2)nn1
[1]
  Occ50: 1.2 µM
[34]
  Occ50: 0.2 µM
[35]
  pIC50: < 5.00
[31]
  pIC50: < 5.00
[23]
  Kp: 0.16
[36]
  pIC50: < 5.00

## Cc1ccc(S(=O)(=O)[C@H]2CC[C@@](CNC(=O)c3ccc(Cl)cc3Cl)(CC3CC3)CC2)nn1
[8]
  metabolised at 0.25 h, 1 µM: 35%
[12]
  pIC50: 7.54
[30]
  metabolised at 0.25 h, 1 µM: 40%

## Cc1cc(S(=O)(=O)[C@H]2CC[C@@](CNC(=O)c3ccc(Cl)cc3Cl)(CC3CC3)CC2)no1
[8]
  metabolised at 0.25 h, 1 µM: 35%
[12]
  pIC50: 8.07
[30]
  metabolised at 0.25 h, 1 µM: 51%
